≈ marks a conversion by molar mass, not a printed value.
Key:
[1] = system: Staphylococcus aureus; test: Antibacterial activity against methicilin-resistant Staphylococcus aureus USA300 FPR3757 incubated for 20 to 24 hrs by microbroth dilution assay; type: functional; conditions: time hrs 20-24
Method in brief: (§1)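 Broth microdilution per EUCAST in Mueller-Hinton broth. Inoculum 5.0·10^5 CFU/mL, prepared from overnight single-colony cultures at OD600 0.1 then diluted 100x. Final compound concentrations 0.015–16 µg/mL. Incubation at 37 °C for 20–24 h, protected from light. MIC is the lowest concentration with no visible growth. Each replicate uses three cultures; n = 2–3.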

[2] = system: Staphylococcus aureus; test: Antibacterial activity against methicilin-resistant Staphylococcus aureus 4828 incubated for 20 to 24 hrs by microbroth dilution assay; type: functional; conditions: time hrs 20-24; method in brief: as §1
[3] = system: Staphylococcus aureus; test: Antibacterial activity against methicilin-resistant Staphylococcus aureus USA300 FPR3757 incubated for 20 hrs by microbroth dilution assay; type: functional
Method in brief: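 MBC determined from a completed MIC replicate (MRSA USA300 FPR3757, Mueller-Hinton, 5.0·10^5 CFU/mL). […] MBC is the lowest concentration giving a 99.9% reduction of the starting inoculum; n = 3.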

[4] = system: Caco-2; test: Cytotoxicity against human Caco2 cells assessed as cell viability at 108 ug/ml incubated for 3 hrs by MTT assay; type: cell-based; conditions: caco-2, 3 h, dose 108 µg/ml
Method in brief: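 Undifferentiated Caco-2 cells, medium aspirated, treated 3 h at 37 °C, 220 rpm with compound in HEPES-buffered HBSS (HBSS alone as negative control, SDS as positive control). MTT then added (final 0.5 mg mL⁻¹) for 2 h more. Formazan dissolved overnight at 4 °C in 10 mM HCl/50% isobutanol/10% SDS. Mean ± SD of 3 wells, one passage.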

[5] = system: PC-3; test: Cytotoxicity against human PC3 cells assessed as cell viability at 108 ug/ml incubated for 3 hrs by Cell-titer Glo assay; type: cell-based; conditions: pc-3, 3 h, dose 108 µg/ml
Method in brief: (§2)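 Cells rinsed of growth medium, then exposed 3 h at 37 °C, 220 rpm, light-protected, to compound in HBSS with 10 mM HEPES, pH 7.4 (final DMSO <1% at top concentrations). Plates equilibrated 10 min at rt, CellTiter-Glo 2.0 added, mixed 2 min, signal stabilized 10 min. Luminescence (ATP) normalized to HBSS-only control cells. Mean ± SD of 3 wells, one passage.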

[6] = system: Caco-2; test: Cytotoxicity against differentiated human Caco2 cells assessed as increase in ATP level at 108 ug/ml incubated for 3 hrs by Cell-titer Glo assay; type: cell-based; conditions: caco-2, 3 h, dose 108 µg/ml; method in brief: as §2
[7] = system: HEK293; test: Cytotoxicity against HEK293 cells expressing OAT3 assessed as cell viability at 108 ug/ml incubated for 3 hrs by Cell-titer Glo assay; type: ADME, cell-based; conditions: human, hek293, 3 h, dose 108 µg/ml; method in brief: as §2
[8] = system: Staphylococcus epidermidis; test: Antibacterial activity against methicilin-resistant Staphylococcus epidermis 933010 incubated for 20 to 24 hrs by microbroth dilution assay; type: functional; conditions: time hrs 20-24; method in brief: as §1
[9] = system: Staphylococcus aureus; test: Antibacterial activity against methicilin-resistant Staphylococcus aureus 55508 incubated for 20 to 24 hrs by microbroth dilution assay; type: functional; conditions: time hrs 20-24; method in brief: as §1
[10] = Cytotoxicity against MDCK1 assessed as cell viability at 108 ug/ml incubated for 3 hrs by Cell-titer Glo assay; design: species or system Canis lupus familiaris; conditions: dog, mdck1, 3 h, dose 108 µg/ml; method in brief: as §2
[11] = system: Caco-2; test: Cytotoxicity against undifferentiated human Caco2 cells assessed as ATP level at 108 ug/ml incubated for 3 hrs by Cell-titer Glo assay; type: cell-based; conditions: caco-2, 3 h, dose 108 µg/ml; method in brief: as §2
[12] = system: Staphylococcus aureus; test: Antibacterial activity against methicilin-resistant Staphylococcus aureus 52518 incubated for 20 to 24 hrs by microbroth dilution assay; type: functional; conditions: time hrs 20-24; method in brief: as §1

Compound | MIC [1] [µg/mL] | other results
C=C[C@]1(C)C[C@@H](OC(=O)Cn2cc(-c3cccc(-n4cnc5c(N)ncnc54)c3)nn2)[C@]2(C)[C@H](C)CC[C@]3(CCC(=O)[C@H]32)[C@@H](C)[C@@H]1O | 0.06 (≈ 0.0939 µM) | –
C=C[C@]1(C)C[C@@H](OC(=O)Cn2cc(-c3ccc(-n4cnc5c(N)ncnc54)cc3)nn2)[C@]2(C)[C@H](C)CC[C@]3(CCC(=O)[C@H]32)[C@@H](C)[C@@H]1O | 0.5 (≈ 0.783 µM) | –
C=C[C@]1(C)C[C@@H](OC(=O)Cn2cc(-c3cccc(CN)c3)nn2)[C@]2(C)[C@H](C)CC[C@]3(CCC(=O)[C@H]32)[C@@H](C)[C@@H]1O | 2 (≈ 3.74 µM) | –
C=C[C@]1(C)C[C@@H](OC(=O)Cn2cc(-c3cccc(Cn4cnc5c(N(CC)CC)ncnc54)c3)nn2)[C@]2(C)[C@H](C)CC[C@]3(CCC(=O)[C@H]32)[C@@H](C)[C@@H]1O | 1 (≈ 1.41 µM) | –
C=C[C@]1(C)C[C@@H](OC(=O)Cn2cc(-c3ccccc3C#N)nn2)[C@]2(C)[C@H](C)CC[C@]3(CCC(=O)[C@H]32)[C@@H](C)[C@@H]1O | 0.5 (≈ 0.942 µM) | –
C=C[C@]1(C)C[C@@H](OC(=O)Cn2cc(-c3ccc(Cn4cnc5c(NCCN)ncnc54)cc3)nn2)[C@]2(C)[C@H](C)CC[C@]3(CCC(=O)[C@H]32)[C@@H](C)[C@@H]1O | 0.5 (≈ 0.719 µM) | –
C=C[C@]1(C)C[C@@H](OC(=O)Cn2cc(-c3cccc(C#N)c3)nn2)[C@]2(C)[C@H](C)CC[C@]3(CCC(=O)[C@H]32)[C@@H](C)[C@@H]1O | 1 (≈ 1.88 µM) | –
C=C[C@]1(C)C[C@@H](OC(=O)Cn2cc(-c3ccccc3)nn2)[C@]2(C)[C@H](C)CC[C@]3(CCC(=O)[C@H]32)[C@@H](C)[C@@H]1O | 2 (≈ 3.96 µM) | –
C=C[C@]1(C)C[C@@H](OC(=O)Cn2cc(-c3ccccc3CN)nn2)[C@]2(C)[C@H](C)CC[C@]3(CCC(=O)[C@H]32)[C@@H](C)[C@@H]1O | 4 (≈ 7.48 µM) | –
C=C[C@]1(C)C[C@@H](OC(=O)Cn2cc(-c3ccccc3Cn3cnc4c(N(CC)CC)ncnc43)nn2)[C@]2(C)[C@H](C)CC[C@]3(CCC(=O)[C@H]32)[C@@H](C)[C@@H]1O | 1 (≈ 1.41 µM) | –
C=C[C@]1(C)C[C@@H](OC(=O)Cn2cc(-c3ccc(Cn4cnc5c(N)ncnc54)cc3)nn2)[C@]2(C)[C@H](C)CC[C@]3(CCC(=O)[C@H]32)[C@@H](C)[C@@H]1O | 0.03 (≈ 0.046 µM) | MIC [2]: 0.06 µg/mL (≈ 0.0919 µM); MBC [3]: 0.12 µg/mL (≈ 0.184 µM); Activity [4]: Non-Toxic; Activity [5]: Non-Toxic; Activity [6]: Toxic; Activity [7]: Non-Toxic; MIC [8]: 0.25 µg/mL (≈ 0.383 µM); MIC [9]: 0.06 µg/mL (≈ 0.0919 µM); Activity [10]: Non-Toxic; Activity [11]: Non-Toxic; MIC [12]: 0.03 µg/mL (≈ 0.046 µM)
C=C[C@]1(C)C[C@@H](OC(=O)Cn2cc(-c3cccc(Cn4cc(C)c(=O)[nH]c4=O)c3)nn2)[C@]2(C)[C@H](C)CC[C@]3(CCC(=O)[C@H]32)[C@@H](C)[C@@H]1O | 1 (≈ 1.55 µM) | –
C=C[C@]1(C)C[C@@H](OC(=O)Cn2cc(-c3ccc(Cn4cnc5c(N(CC)CC)ncnc54)cc3)nn2)[C@]2(C)[C@H](C)CC[C@]3(CCC(=O)[C@H]32)[C@@H](C)[C@@H]1O | 0.25 (≈ 0.353 µM) | –
C=C[C@]1(C)C[C@@H](OC(=O)Cn2cc(-c3ccc(Cn4cc(C)c(=O)[nH]c4=O)cc3)nn2)[C@]2(C)[C@H](C)CC[C@]3(CCC(=O)[C@H]32)[C@@H](C)[C@@H]1O | 0.13 (≈ 0.202 µM) | –
C=C[C@]1(C)C[C@@H](OC(=O)Cn2cc(-c3ccc(CN(CC)CC)cc3)nn2)[C@]2(C)[C@H](C)CC[C@]3(CCC(=O)[C@H]32)[C@@H](C)[C@@H]1O | 4 (≈ 6.77 µM) | –
C=C[C@]1(C)C[C@@H](OC(=O)Cn2cc(-c3ccc(Cc4ccc(OC)cc4)cc3)nn2)[C@]2(C)[C@H](C)CC[C@]3(CCC(=O)[C@H]32)[C@@H](C)[C@@H]1O | 8 (≈ 12.8 µM) | –
C=C[C@]1(C)C[C@@H](OC(=O)Cn2cc(-c3cccc(CO)c3)nn2)[C@]2(C)[C@H](C)CC[C@]3(CCC(=O)[C@H]32)[C@@H](C)[C@@H]1O | 0.5 (≈ 0.933 µM) | –
C=C[C@]1(C)C[C@@H](OC(=O)Cn2cc(-c3cccc(Cn4cnc5c(N)ncnc54)c3)nn2)[C@]2(C)[C@H](C)CC[C@]3(CCC(=O)[C@H]32)[C@@H](C)[C@@H]1O | 0.25 (≈ 0.383 µM) | –

Compound | MIC [1] [µg/mL] | other results
C=C[C@]1(C)C[C@@H](OC(=O)Cn2cc(-c3ccccc3Cn3cc(C)c(=O)[nH]c3=O)nn2)[C@]2(C)[C@H](C)CC[C@]3(CCC(=O)[C@H]32)[C@@H](C)[C@@H]1O | 1 (≈ 1.55 µM) | –
C=C[C@]1(C)C[C@@H](OC(=O)Cn2cc(-c3cccc(Cc4cccc(CO)c4)c3)nn2)[C@]2(C)[C@H](C)CC[C@]3(CCC(=O)[C@H]32)[C@@H](C)[C@@H]1O | 1 (≈ 1.6 µM) | –
C=C[C@]1(C)C[C@@H](OC(=O)Cn2cc(-c3ccc(CN4CCN(C)CC4)cc3)nn2)[C@]2(C)[C@H](C)CC[C@]3(CCC(=O)[C@H]32)[C@@H](C)[C@@H]1O | 4 (≈ 6.47 µM) | –
C=C[C@]1(C)C[C@@H](OC(=O)Cn2cc(-c3ccccc3Cn3cnc4c(N(CC)CC)nc(N)nc43)nn2)[C@]2(C)[C@H](C)CC[C@]3(CCC(=O)[C@H]32)[C@@H](C)[C@@H]1O | 0.5 (≈ 0.691 µM) | –
C=C[C@]1(C)C[C@@H](OC(=O)Cn2cc(-c3cccc(CN(CC)CC)c3)nn2)[C@]2(C)[C@H](C)CC[C@]3(CCC(=O)[C@H]32)[C@@H](C)[C@@H]1O | 2 (≈ 3.39 µM) | –
C=C[C@]1(C)C[C@@H](OC(=O)Cn2cc(-c3cccc(N)c3)nn2)[C@]2(C)[C@H](C)CC[C@]3(CCC(=O)[C@H]32)[C@@H](C)[C@@H]1O | 1 (≈ 1.92 µM) | –
C=C[C@]1(C)C[C@@H](OC(=O)Cn2cc(-c3ccccc3Cn3cnc4c(N)ncnc43)nn2)[C@]2(C)[C@H](C)CC[C@]3(CCC(=O)[C@H]32)[C@@H](C)[C@@H]1O | 0.5 (≈ 0.766 µM) | –
C=C[C@]1(C)C[C@@H](OC(=O)Cn2cc(-c3ccccc3Cc3ccc(OC)cc3)nn2)[C@]2(C)[C@H](C)CC[C@]3(CCC(=O)[C@H]32)[C@@H](C)[C@@H]1O | 2 (≈ 3.2 µM) | –
C=C[C@]1(C)C[C@@H](OC(=O)Cn2cc(-c3ccc(CN4C(=O)c5ccccc5C4=O)cc3)nn2)[C@]2(C)[C@H](C)CC[C@]3(CCC(=O)[C@H]32)[C@@H](C)[C@@H]1O | 0.25 (≈ 0.376 µM) | –
C=C[C@]1(C)C[C@@H](OC(=O)Cn2cc(-c3cccc(Cc4cccc(CN(CC)CC)c4)c3)nn2)[C@]2(C)[C@H](C)CC[C@]3(CCC(=O)[C@H]32)[C@@H](C)[C@@H]1O | 2 (≈ 2.94 µM) | –
C=C[C@]1(C)C[C@@H](OC(=O)Cn2cc(-c3cccc(Cn4cnc5c(N6CCN(C)CC6)ncnc54)c3)nn2)[C@]2(C)[C@H](C)CC[C@]3(CCC(=O)[C@H]32)[C@@H](C)[C@@H]1O | 0.5 (≈ 0.679 µM) | –
C=C[C@]1(C)C[C@@H](OC(=O)Cn2cc(-c3ccc(CO)cc3)nn2)[C@]2(C)[C@H](C)CC[C@]3(CCC(=O)[C@H]32)[C@@H](C)[C@@H]1O | 0.25 (≈ 0.467 µM) | –
C=C[C@]1(C)C[C@@H](OC(=O)Cn2cc(-c3cccc(Cc4ccc(N(CC)CC)cc4)c3)nn2)[C@]2(C)[C@H](C)CC[C@]3(CCC(=O)[C@H]32)[C@@H](C)[C@@H]1O | 8 (≈ 12 µM) | –
C=C[C@]1(C)C[C@@H](OC(=O)Cn2cc(-c3cccc(CN4CCN(C)CC4)c3)nn2)[C@]2(C)[C@H](C)CC[C@]3(CCC(=O)[C@H]32)[C@@H](C)[C@@H]1O | 2 (≈ 3.24 µM) | –
C=C[C@]1(C)C[C@@H](OC(=O)Cn2cc(-c3cccc(Cc4ccc(OC)cc4)c3)nn2)[C@]2(C)[C@H](C)CC[C@]3(CCC(=O)[C@H]32)[C@@H](C)[C@@H]1O | 16 (≈ 25.6 µM) | –
C=C[C@]1(C)C[C@@H](OC(=O)Cn2cc(-c3ccc(Cn4cnc5c(NC(=N)N)ncnc54)cc3)nn2)[C@]2(C)[C@H](C)CC[C@]3(CCC(=O)[C@H]32)[C@@H](C)[C@@H]1O | 0.5 (≈ 0.72 µM) | –
C=C[C@]1(C)C[C@@H](OC(=O)Cn2cc(-c3ccc(CN)cc3)nn2)[C@]2(C)[C@H](C)CC[C@]3(CCC(=O)[C@H]32)[C@@H](C)[C@@H]1O | 2 (≈ 3.74 µM) | –
C=C[C@]1(C)C[C@@H](OC(=O)Cn2cc(-c3cccc(Cn4cnc5c(N(CC)CC)nc(N)nc54)c3)nn2)[C@]2(C)[C@H](C)CC[C@]3(CCC(=O)[C@H]32)[C@@H](C)[C@@H]1O | 0.5 (≈ 0.691 µM) | –

Source: ChEMBL document CHEMBL4699669, “Discovery of a Potent Adenine-Benzyltriazolo-Pleuromutilin Conjugate with Pronounced Antibacterial Activity against MRSA” (J Med Chem, 2020)
